The record followed here is ChEMBL document CHEMBL2434844, “Synthesis, antimicrobial, antioxidant activities of novel 6-aryl-5-cyano thiouracil derivatives” (Eur J Med Chem, 2013).

For assay [1], the system named is Staphylococcus aureus. Put plainly: Antibacterial activity against Staphylococcus aureus ATCC 12600 at 10 mg/disc after 48 hrs by disc-diffusion method. Type of assay: functional. In short, it runs like this: (§1)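 Disc diffusion per Bauer method under NCCLS conditions on nutrient agar/Mueller-Hinton agar. Compound dissolved in sterile DMSO at 10 mg/mL, filtered 0.2 µm, stored frozen at -15 °C; 10 mg/disc in DMSO applied. DMSO control. Inhibition zone diameter measured in mm after 48 h incubation at 28 °C.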
For orientation: In agar diffusion tests the substance spreads into inoculated agar from a disc or well.

Assay [2] has as its system Radical scavenging activity. In words: Antioxidant activity assessed as DPPH free radical scavenging activity after 20 mins by UV-visible spectrophotometric analysis. The format is functional. In a few lines: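 Kept in the dark at room temperature for 20 min, then absorbance read at 517 nm against DPPH blank, DMSO baseline. % scavenging = [(Ac−At)/Ac]×100; IC50 (µg/mL) from concentration plot; mean ± SEM, n=3, 8 replica each.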
On the technique in general: Loss of DPPH colour is used to gauge radical scavenging.

The subject of assay [3] is Bacillus cereus. Put plainly: Antibacterial activity against Bacillus cereus ATCC 14579 after 24 hrs by microdilution technique. Type of assay: functional. In short, it runs like this:
(§2)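 MIC by agar microdilution on Mueller-Hinton agar per NCCLS 1997. Bacteria subcultured overnight at 37 °C on MHA, Candida on SDA at 35 °C for 24-48 h, each passaged at least twice. Incubated 37 °C in humid chamber, read after 24 h.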
(Broth dilution looks for growth in wells or tubes with falling amounts of substance.)

Assay [4] concerns Escherichia coli. Put plainly: Antibacterial activity against Escherichia coli ATCC 11775 after 24 hrs by microdilution technique. Type of assay: functional. In a few lines: as §2
Assay [5] concerns Candida albicans. Put plainly: Antifungal activity against Candida albicans ATCC 26555 at 10 mg/disc after 48 hrs by disc-diffusion method. The format is functional. In short, it runs like this:
as §1

Assay [6] has as its system Aspergillus flavus. Put plainly: Antifungal activity against Aspergillus flavus ATCC 11495 after 24 hrs by microdilution technique. The format is functional.
For assay [7], the system named is Aspergillus flavus. In words: Antifungal activity against Aspergillus flavus ATCC 11495 at 10 mg/disc after 48 hrs by disc-diffusion method. The format is functional. In a few lines: as §1
Assay [8] concerns Candida albicans. Put plainly: Antifungal activity against Candida albicans ATCC 26555 after 24 hrs by microdilution technique. The format is functional. In short, it runs like this: as §2
For assay [9], the system named is Escherichia coli. Put plainly: Antibacterial activity against Escherichia coli ATCC 11775 at 10 mg/disc after 48 hrs by disc-diffusion method. The format is functional, DSM 30083 = JCM 1649. In short, it runs like this: as §1
The subject of assay [10] is Bacillus cereus. In words: Antibacterial activity against Bacillus cereus ATCC 14579 at 10 mg/disc after 48 hrs by disc-diffusion method. Type of assay: functional. In a few lines: as §1
In assay [11] the test system is Staphylococcus aureus. In words: Antibacterial activity against Staphylococcus aureus ATCC 12600 after 24 hrs by microdilution technique. Type of assay: functional. Conditions: ATCC 12600, 24 h. In a few lines:
as §2

The structures appear in SMILES notation. Converted amounts (≈) assume the structure as drawn. The source made the active and inactive calls. The rule behind the calls is not given here.

Regarding `N#Cc1c(N/N=C/c2ccccc2)nc(=S)[nH]c1-c1ccc(F)cc1`, the “diameter of the inhibition zone (DIZ)” value in the assay with Staphylococcus aureus [1] was determined as 24 mm; in the assay with Candida albicans [5], 19 mm; with Aspergillus flavus [7], 19 mm; in the assay on Escherichia coli [9], 19 mm; in the assay on Bacillus cereus [10] it was 22 mm. Moreover, the Activity result in assay [2] is “Dose-dependent effect”. In assay [2], the IC50 is 13.8 µg/mL (≈ 39.5 µM). The MIC against Bacillus cereus [3] (ATCC 14579, 24 h) was 16 µg/mL (≈ 45.8 µM); in the assay with Escherichia coli [4] (DSM 30083 = JCM 1649, 24 h) it was 16 µg/mL (≈ 45.8 µM); in the assay on Aspergillus flavus [6] (ATCC 11495, 24 h), 16 µg/mL (≈ 45.8 µM); against Candida albicans [8] (ATCC 26555, 24 h), 16 µg/mL (≈ 45.8 µM); against Staphylococcus aureus [11] it was 16 µg/mL (≈ 45.8 µM).
For `O=C1O[C@H]([C@@H](O)CO)C(O)=C1O` [ASCORBIC ACID], in assay [2], the Activity result is “Dose-dependent effect” and the IC50 is 10 µg/mL (≈ 56.8 µM).
Turning to `COc1ccc(/C=N/Nc2nc(=S)[nH]c(-c3ccc(F)cc3)c2C#N)cc1`, the “diameter of the inhibition zone (DIZ)” value was 23 mm in the assay on Staphylococcus aureus [1]; 18 mm in the assay on Candida albicans [5]; 18 mm in the assay on Aspergillus flavus [7]; 19 mm in the assay on Escherichia coli [9]; 21 mm with Bacillus cereus [10]. Further, in assay [2], the Activity entry was “Dose-dependent effect”. In [2], the concentration for half-maximal inhibition (IC50) was 12.68 µg/mL (≈ 33.4 µM). Moreover, the MIC in the assay with Bacillus cereus [3] (ATCC 14579, 24 h) amounted to 16 µg/mL (≈ 42.2 µM); with Escherichia coli [4] (DSM 30083 = JCM 1649, 24 h), 16 µg/mL (≈ 42.2 µM); with Aspergillus flavus [6] (ATCC 11495, 24 h), 16 µg/mL (≈ 42.2 µM); against Candida albicans [8] (ATCC 26555, 24 h), 16 µg/mL (≈ 42.2 µM); in the assay on Staphylococcus aureus [11] it was 16 µg/mL (≈ 42.2 µM).
Regarding `COc1cc(-c2[nH]c(=S)n3c(=O)[nH]nc3c2C#N)cc(OC)c1OC`, in the assay on Staphylococcus aureus [1], the “diameter of the inhibition zone (DIZ)” value is listed as 10 mm. Moreover, in assay [2], the Activity entry is “Dose-dependent effect”. In addition, in assay [2], the IC50 was found to be 9.34 µg/mL (≈ 26 µM). Besides, the MIC entry in the assay with Bacillus cereus [3], in the assay with Escherichia coli [4] (DSM 30083 = JCM 1649), in the assay with Aspergillus flavus [6] and in the assay on Candida albicans [8] was “inactive” throughout. Moreover, the “diameter of the inhibition zone (DIZ)” value in the assay with Candida albicans [5], in the assay on Aspergillus flavus [7], with Escherichia coli [9] (DSM 30083 = JCM 1649) and in the assay with Bacillus cereus [10] was “inactive” throughout. In the assay on Staphylococcus aureus [11], this molecule registered an MIC of 64 µg/mL (≈ 178 µM).
`N#Cc1c(-c2ccc(F)cc2)[nH]c(=S)n2c(=O)[nH]nc12`: the “diameter of the inhibition zone (DIZ)” value in the assay on Staphylococcus aureus [1] is given as 12 mm. Moreover, the Activity entry in assay [2] was “Dose-dependent effect”. Moreover, the IC50 in assay [2] is 19.62 µg/mL (≈ 68.3 µM). Moreover, the MIC result with Bacillus cereus [3], with Escherichia coli [4] (DSM 30083 = JCM 1649), in the assay with Aspergillus flavus [6] and in the assay with Candida albicans [8] was “inactive” throughout. Moreover, the “diameter of the inhibition zone (DIZ)” value with Candida albicans [5], in the assay with Aspergillus flavus [7], in the assay with Escherichia coli [9] (DSM 30083 = JCM 1649) and in the assay on Bacillus cereus [10] was “inactive” throughout. In the assay with Staphylococcus aureus [11], this molecule came in with an MIC of 32 µg/mL (≈ 111 µM).
`N#Cc1c(-c2ccc(F)cc2)[nH]c(=S)n2c(=O)c(=O)[nH]nc12`: the “diameter of the inhibition zone (DIZ)” value was determined as 14 mm in the assay on Staphylococcus aureus [1] and 18 mm in the assay on Aspergillus flavus [7]. The Activity result in [2] is “Dose-dependent effect”. Moreover, the IC50 in [2] worked out at 14.72 µg/mL (≈ 46.7 µM). The MIC result in the assay on Bacillus cereus [3], in the assay on Escherichia coli [4] (DSM 30083 = JCM 1649) and in the assay on Candida albicans [8] was “inactive” throughout. Further, the “diameter of the inhibition zone (DIZ)” value in the assay with Candida albicans [5], in the assay on Escherichia coli [9] (DSM 30083 = JCM 1649) and with Bacillus cereus [10] was “inactive” each time. Moreover, the MIC against Aspergillus flavus [6] (ATCC 11495, 24 h) was determined as 16 µg/mL (≈ 50.7 µM); against Staphylococcus aureus [11] it was 32 µg/mL (≈ 101 µM).
Regarding `N#Cc1c(-c2ccc(Br)cc2)[nH]c(=S)n2ncnc12`, the “diameter of the inhibition zone (DIZ)” value was 6 mm in the assay on Staphylococcus aureus [1]; 8 mm with Candida albicans [5]; 7 mm with Aspergillus flavus [7]; 7 mm with Escherichia coli [9]; 5 mm in the assay with Bacillus cereus [10]. Besides, the MIC in the assay with Bacillus cereus [3] (ATCC 14579, 24 h) worked out at 128 µg/mL (≈ 385 µM); in the assay with Escherichia coli [4] (DSM 30083 = JCM 1649, 24 h), 128 µg/mL (≈ 385 µM); against Aspergillus flavus [6] (ATCC 11495, 24 h), 256 µg/mL (≈ 771 µM); against Candida albicans [8] (ATCC 26555, 24 h), 128 µg/mL (≈ 385 µM); in the assay with Staphylococcus aureus [11] it was 128 µg/mL (≈ 385 µM).
With `N#Cc1c(-c2ccc(Br)cc2)[nH]c(=S)n2cnnc12`, the “diameter of the inhibition zone (DIZ)” value with Staphylococcus aureus [1] is reported as 21 mm; with Candida albicans [5] it was 16 mm; with Aspergillus flavus [7] it was 17 mm; in the assay on Escherichia coli [9], 12 mm; with Bacillus cereus [10], 17 mm. The MIC against Bacillus cereus [3] (ATCC 14579, 24 h) turned out to be 16 µg/mL (≈ 48.2 µM); in the assay with Escherichia coli [4] (DSM 30083 = JCM 1649, 24 h) it was 16 µg/mL (≈ 48.2 µM); in the assay with Aspergillus flavus [6] (ATCC 11495, 24 h), 16 µg/mL (≈ 48.2 µM); in the assay with Candida albicans [8] (ATCC 26555, 24 h) it was 16 µg/mL (≈ 48.2 µM); against Staphylococcus aureus [11] it was 16 µg/mL (≈ 48.2 µM).

One may read the IC50 as the concentration needed to halve the response being measured. As a reminder, the MIC is the least concentration at which growth counts as inhibited.
